# Test results reported in ChEMBL document CHEMBL4706708, “Improving the solubility of anti-proliferative thieno[2,3-b]quinoline-2-carboxamides” (Bioorg Med Chem, 2021).
# Legend:
# [1] = test system: MDA-MB-231; test: Antiproliferative activity against human MDA-MB-231 cells assessed as cell growth at 1 uM measured after 3 days by [3H]-thymidine incorporation assay relative to control; type: functional; settings: MDA-MB-231, 72 h, time 3 day, read-out: Activity
# Summary of the method: (§1)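 HCT116 and MDA-MB-231 cells from ATCC, seeded at 3000 cells/well, exposed to inhibitor for three days; 0.04 µCi 3H-thymidine added per well 5 h before harvest onto glass fibre filters, incorporation counted by scintillation and expressed relative to untreated controls. Triplicate wells, at least two independent experiments. Single-point screen at 1 µM; IC50 determined from varying concentrations.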
# [2] = Thermodynamic solubility of compound in water measured after 15 mins RP-HPLC analysis; type: physicochemical; settings: read-out: Therm_solubility
# [3] = test system: HCT-116; test: Antiproliferative activity against human HCT-116 cells assessed as cell growth inhibition measured after 3 days by [3H]-thymidine incorporation assay; type: functional, cell-based; summary of the method: as §1
# [4] = test system: HCT-116; test: Antiproliferative activity against human HCT-116 cells assessed as cell growth at 1 uM measured after 3 days by [3H]-thymidine incorporation assay relative to control; type: functional; settings: HCT-116, 72 h, time 3 day, read-out: Activity; summary of the method: as §1
# [5] = test system: MDA-MB-231; test: Antiproliferative activity against human MDA-MB-231 cells assessed as cell growth inhibition measured after 3 days by [3H]-thymidine incorporation assay; type: functional, cell-based; summary of the method: as §1
# [6] = Stability in water measured after 15 mins RP-HPLC analysis; type: physicochemical; settings: buffer, 0.25 h
solubility thermodynamic at 0.25 h [2] [µg/mL],IC50 [3] [nM],IC50 [5] [nM],Stabilty [6],Compound,growth at 1 µM [1] [%],growth at 1 µM [4] [%]
1.63,573,636,,CC(=O)c1cc2c(N)c(C(=O)Nc3cccc(Cl)c3C)sc2nc1C,13.7,10
0.68,422,506,,CC(=O)c1cc2c(N)c(C(=O)Nc3cccc(C)c3C)sc2nc1C,8.9,2.1
0.61,151,122,,Cc1c(Br)cccc1NC(=O)c1sc2nc3c(cc2c1N)CN(Cc1ccccc1)CC3,3.5,1
1.72,201,162,,Cc1cccc(NC(=O)c2sc3nc4c(cc3c2N)CN(Cc2ccccc2)CC4)c1C,4,1.5
2.21,171,81,,Cc1nc2sc(C(=O)Nc3cccc4ccccc34)c(N)c2cc1C(C)O (stereo not drawn),9.9,1.7
0.44,,,Unstable,Cc1c(Cl)cccc1NC(=O)c1sc2nc3c(cc2c1N)CN(C)CC3,95.3,101
1.15,,,Unstable,Cc1c(Cl)cccc1NC(=O)c1sc2nc3c(cc2c1N)COCC3,50.9,78.1
2.41,72,76,,Cc1nc2sc(C(=O)Nc3cccc(Cl)c3C)c(N)c2cc1C(C)O (stereo not drawn),11.7,2.2
0.77,193,150,,Cc1c(Cl)cccc1NC(=O)c1sc2nc3c(cc2c1N)CN(Cc1ccccc1)CC3,4,2.3
0.26,,,Unstable,CC(=O)c1cc2c(N)c(C(=O)Nc3cccc4c3OCCO4)sc2nc1C,104,72.5
1.31,> 1000,> 1000,,Cc1c(NC(=O)c2sc3nc4c(cc3c2N)CN(Cc2ccccc2)CC4)cccc1C(F)(F)F,61.5,69.7
0.26,,,Unstable,CC(=O)c1cc2c(N)c(C(=O)Nc3ccnc4ccccc34)sc2nc1C,91.6,102
1.08,591,633,,CC(=O)c1cc2c(N)c(C(=O)Nc3cccc4ccccc34)sc2nc1C,13.6,7.8
3.97,640,644,,Nc1c(C(=O)Nc2cccc3ccccc23)sc2nc3c(cc12)CN(Cc1ccccc1)CC3,19.3,4.7
0.32,,,,Nc1c(C(=O)Nc2ccc3c(c2)OCCO3)sc2nc3c(cc12)C(=O)CCC3,102,76.2
1.15,183,219,,CC(=O)c1cc2c(N)c(C(=O)Nc3cccc(Br)c3C)sc2nc1C,11,4
1.03,,,,Nc1c(C(=O)Nc2ccccc2)sc2nc3c(cc12)COCC3,98.9,91.5
7.55,,,,Cc1nc2sc(C(=O)Nc3cccc4cnccc34)c(N)c2cc1C(C)O (stereo not drawn),102,110
7.52,,,,Cc1ccccc1NC(=O)c1sc2nc3c(cc2c1N)COCC3,103,101
